Experimental data: ChEMBL document CHEMBL3259611, “Suppression of inflammatory responses by handelin, a guaianolide dimer from Chrysanthemum boreale, via downregulation of NF-κB signaling and pro-inflammatory cytokine production” (J Nat Prod, 2014)

Key:
RAW264.7 [1] = assay: Antiinflammatory activity in mouse RAW264.7 cells assessed as inhibition of LPS-induced iNOS protein expression after 16 hrs by Western blotting analysis; assay type: functional, cell-based
[2] = Cytotoxicity against mouse RAW264.7 cells assessed as cell survival at 20 uM after 4 hrs by MTT assay relative to control; assay type: cell-based; conditions: read-out: Survival
Outline: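 RAW 264.7 cells plated at 3 × 10^5 cells/mL in phenol red-free 10% FBS–DMEM, incubated 24 h, then treated with compound plus 1 μg/mL LPS for 20 h. After the Griess step, MTT was added (final 500 μg/mL) for 4 h at 37 °C. Formazan dissolved in DMSO, A570 read; survival taken relative to control; triplicate.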

Rattus norvegicus = assay: Antiinflammatory activity in rat paw edema model assessed as inhibition of carrageenan-induced paw edema at 10 mg/kg, po administered 30 mins prior to carrageenan challenge measured after 4 hrs relative to vehicle-treated control; assay type: functional
Outline: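 Male SD rats (150−170 g) given compound orally in 0.5% CMC-Na 30 min before subplantar injection of 0.1 mL 1% carrageenan; the contralateral paw received saline. Paw volume was measured by plethysmometer from 0 to 6 h, with inhibition taken at 4 h versus vehicle. Mean ± SD, n = 6.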

RAW264.7 [3] = assay: Antiinflammatory activity in mouse RAW264.7 cells assessed as inhibition of LPS-induced iNOS protein expression at 40 uM after 16 hrs by Western blotting analysis relative to control; assay type: functional
Outline: (§1)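 RAW 264.7 cells given LPS (1 μg/mL) with or without compound for 16 h. Cell lysates were Western blotted for iNOS and COX-2 (6−15% SDS-PAGE, PVDF, ECL detection). Performed in triplicate.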

RAW264.7 [4] = assay: Antiinflammatory activity in mouse RAW264.7 cells assessed as inhibition of LPS-induced COX2 protein expression at 40 uM after 16 hrs by Western blotting analysis relative to control; assay type: functional; outline: as §1
RAW264.7 [5] = assay: Antiinflammatory activity in mouse RAW264.7 cells assessed as inhibition LPS-induced IL-1beta protein expression at 10 uM after 4 hrs by Western blotting analysis; assay type: functional
Outline: (§2)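 RAW 264.7 cells stimulated with LPS (1 μg/mL) with or without compound for 4 h. Lysates were resolved by 6−15% SDS-PAGE and blotted to PVDF. Blocked in 5% milk/PBST, primary antibody overnight at 4 °C, secondary antibody 2 h, detected by ECL. Triplicate, representative of three experiments.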

RAW264.7 [6] = assay: Antiinflammatory activity in mouse RAW264.7 cells assessed as inhibition LPS-induced IL-1beta protein expression at 20 uM after 4 hrs by Western blotting analysis; assay type: functional; outline: as §2
RAW264.7 [7] = assay: Antiinflammatory activity in mouse RAW264.7 cells assessed as inhibition LPS-induced TNF-alpha mRNA expression at 40 uM after 4 hrs by RT-PCR analysis relative to control; assay type: functional
Outline: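 RAW 264.7 cells stimulated with LPS (1 μg/mL) with or without compound for 4 h. Total RNA was isolated and cytokine mRNA was analysed by RT-PCR: 94 °C 4 min, then 25−30 cycles of 94/55/72 °C for 30 s each, then 72 °C 5 min. Products were run on 2% agarose and stained with SYBR-Safe. Triplicate, representative of three experiments.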

## C=C1C(=O)O[C@@H]2[C@@H]3[C@@]4(C=C[C@@]3(C)[C@]3(C4)C(=O)O[C@@H]4[C@H]5C(C)=CC[C@H]5[C@](C)(O)C[C@H](OC(C)=O)[C@H]43)[C@](C)(O)CC[C@@H]12
RAW264.7 [1]
  inhibition: Dose-dependent effect
[2]
  viability at 4 h, 20 µM: > 80%
Rattus norvegicus
  inhibition in vivo at 10 mg/kg: 22%
RAW264.7 [3]
  fold change (FC): 0.13
RAW264.7 [4]
  fold change (FC): 0.15
RAW264.7 [5]
  fold change (FC): 0.73
RAW264.7 [6]
  fold change (FC): 0.67
RAW264.7 [7]
  fold change (FC): 0.1
